Test results taken from ChEMBL document CHEMBL4261600 (Eur J Med Chem, 2018).

Assays:
[1] = target: ALK tyrosine kinase receptor (Homo sapiens) (UniProt Q9UM73); assay: Binding affinity to wild-type human partial length ALK (I1088 to E1409 residues) expressed in mammalian expression system assessed as remaining unbound target protein level at 1000 nM by Kinomescan method relative to control
How it was run: (§1)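 Profiled in a KINOMEscan binding panel with the inhibitor at a single concentration of 1 μM. Binding to each kinase was read out as percent of control, relative to a DMSO control. Strong binders were defined as those with a percent control value below 1.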

[2] = target: Aurora kinase C (Homo sapiens) (UniProt Q9UQB9); assay: Binding affinity to wild-type human full length AURKC (M1 to S275 residues) expressed in bacterial expression system assessed as remaining unbound target protein level at 1000 nM by Kinomescan method relative to control
How it was run: (§2)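 Single-point competition binding screen across a panel of 468 kinases and mutants, with the inhibitor at 1 μM. Binding is read out as percent of a DMSO control, and targets below 1 percent control were classed as strong binders.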

[3] = target: Cyclin-dependent kinase 11A (Homo sapiens) (UniProt Q9UQ88); assay: Binding affinity to wild-type human partial length CDC2L2 (D391 to K730 residues) expressed in bacterial expression system assessed as remaining unbound target protein level at 1000 nM by Kinomescan method relative to control; how it was run: as §1
Sequence of Cyclin-dependent kinase 11A (Homo sapiens) (Q9UQ88 whole entry, the tested form may be a part): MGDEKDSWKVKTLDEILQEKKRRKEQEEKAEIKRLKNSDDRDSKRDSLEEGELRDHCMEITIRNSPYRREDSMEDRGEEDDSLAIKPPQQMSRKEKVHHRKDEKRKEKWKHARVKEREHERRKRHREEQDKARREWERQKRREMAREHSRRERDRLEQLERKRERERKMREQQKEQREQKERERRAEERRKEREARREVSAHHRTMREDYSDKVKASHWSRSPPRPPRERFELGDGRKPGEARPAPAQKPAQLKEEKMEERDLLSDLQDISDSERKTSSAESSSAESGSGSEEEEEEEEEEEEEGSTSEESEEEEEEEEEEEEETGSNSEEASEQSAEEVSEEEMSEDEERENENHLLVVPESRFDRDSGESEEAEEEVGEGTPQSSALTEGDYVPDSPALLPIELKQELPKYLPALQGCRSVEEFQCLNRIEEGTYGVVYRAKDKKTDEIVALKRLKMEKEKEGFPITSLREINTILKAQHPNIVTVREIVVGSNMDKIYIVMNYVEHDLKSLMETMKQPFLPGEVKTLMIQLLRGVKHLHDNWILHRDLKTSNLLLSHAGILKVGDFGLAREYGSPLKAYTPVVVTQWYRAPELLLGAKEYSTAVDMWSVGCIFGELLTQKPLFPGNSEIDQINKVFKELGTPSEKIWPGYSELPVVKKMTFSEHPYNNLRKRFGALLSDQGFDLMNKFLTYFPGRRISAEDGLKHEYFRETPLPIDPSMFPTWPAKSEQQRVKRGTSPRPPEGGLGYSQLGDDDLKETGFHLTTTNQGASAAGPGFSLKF

[4] = target: Serine/threonine-protein kinase DCLK1 (Homo sapiens) (UniProt O15075); assay: Binding affinity to wild-type human partial length DCAMKL1 (L270 to A662 residues) expressed in mammalian expression system assessed as remaining unbound target protein level at 1000 nM by Kinomescan method relative to control
Sequence of Serine/threonine-protein kinase DCLK1 (Homo sapiens) (O15075 whole entry, the tested form may be a part): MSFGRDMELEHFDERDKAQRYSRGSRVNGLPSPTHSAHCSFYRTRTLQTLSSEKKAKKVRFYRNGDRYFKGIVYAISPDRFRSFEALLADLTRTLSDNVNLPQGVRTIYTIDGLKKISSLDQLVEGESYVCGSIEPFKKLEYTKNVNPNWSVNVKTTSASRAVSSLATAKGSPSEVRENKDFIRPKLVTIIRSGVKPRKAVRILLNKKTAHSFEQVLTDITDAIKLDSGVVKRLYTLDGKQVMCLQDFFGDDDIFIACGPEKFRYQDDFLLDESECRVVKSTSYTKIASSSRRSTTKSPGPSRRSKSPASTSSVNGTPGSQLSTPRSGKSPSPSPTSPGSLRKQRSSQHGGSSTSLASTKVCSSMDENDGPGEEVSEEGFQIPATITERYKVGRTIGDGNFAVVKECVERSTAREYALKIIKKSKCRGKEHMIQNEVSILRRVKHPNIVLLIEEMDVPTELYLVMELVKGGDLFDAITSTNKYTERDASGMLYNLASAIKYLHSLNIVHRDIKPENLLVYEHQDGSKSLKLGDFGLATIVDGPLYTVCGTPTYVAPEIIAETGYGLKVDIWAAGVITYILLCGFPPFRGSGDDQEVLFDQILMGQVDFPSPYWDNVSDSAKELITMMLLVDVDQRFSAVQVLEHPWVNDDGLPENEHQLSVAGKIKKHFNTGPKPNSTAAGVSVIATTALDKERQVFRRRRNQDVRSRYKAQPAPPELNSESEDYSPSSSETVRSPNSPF

[5] = target: Discoidin domain-containing receptor 2 (Homo sapiens) (UniProt Q16832); assay: Binding affinity to wild-type human partial length DDR2 (V555 to E855 residues) expressed in mammalian expression system assessed as remaining unbound target protein level at 1000 nM by Kinomescan method relative to control
Sequence of Discoidin domain-containing receptor 2 (Homo sapiens) (Q16832 whole entry, the tested form may be a part): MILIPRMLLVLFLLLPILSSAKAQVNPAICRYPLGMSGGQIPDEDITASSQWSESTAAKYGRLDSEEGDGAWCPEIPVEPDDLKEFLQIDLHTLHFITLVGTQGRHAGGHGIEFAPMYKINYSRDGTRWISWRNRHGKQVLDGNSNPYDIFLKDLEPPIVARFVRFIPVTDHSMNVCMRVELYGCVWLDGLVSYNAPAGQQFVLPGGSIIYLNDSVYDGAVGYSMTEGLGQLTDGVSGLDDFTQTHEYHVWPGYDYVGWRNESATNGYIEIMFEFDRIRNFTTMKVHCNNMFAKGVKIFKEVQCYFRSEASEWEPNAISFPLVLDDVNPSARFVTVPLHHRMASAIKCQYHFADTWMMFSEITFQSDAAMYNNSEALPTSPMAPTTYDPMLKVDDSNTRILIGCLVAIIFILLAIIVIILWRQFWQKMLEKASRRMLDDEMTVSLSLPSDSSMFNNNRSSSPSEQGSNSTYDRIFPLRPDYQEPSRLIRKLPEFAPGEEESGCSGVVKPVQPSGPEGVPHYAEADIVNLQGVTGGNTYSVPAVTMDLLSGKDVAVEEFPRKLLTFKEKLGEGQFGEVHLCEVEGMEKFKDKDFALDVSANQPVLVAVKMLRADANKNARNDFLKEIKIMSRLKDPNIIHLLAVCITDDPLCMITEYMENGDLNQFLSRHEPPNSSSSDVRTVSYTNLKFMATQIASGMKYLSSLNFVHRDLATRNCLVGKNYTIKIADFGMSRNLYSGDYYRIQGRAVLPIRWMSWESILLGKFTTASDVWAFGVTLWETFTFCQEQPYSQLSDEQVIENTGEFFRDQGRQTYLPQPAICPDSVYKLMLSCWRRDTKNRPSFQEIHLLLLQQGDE

[6] = system: Receptor-type tyrosine-protein kinase FLT3 (Homo sapiens), P36888 [UNDEFINED MUTATION]; assay: Binding affinity to human partial length FLT3 ITD/D835V double mutant expressed in bacterial expression system assessed as remaining unbound target protein level at 1000 nM by Kinomescan method relative to control
Sequence of Receptor-type tyrosine-protein kinase FLT3 (Homo sapiens), P36888 [UNDEFINED MUTATION] (P36888 whole entry, looked up, stated change not applied): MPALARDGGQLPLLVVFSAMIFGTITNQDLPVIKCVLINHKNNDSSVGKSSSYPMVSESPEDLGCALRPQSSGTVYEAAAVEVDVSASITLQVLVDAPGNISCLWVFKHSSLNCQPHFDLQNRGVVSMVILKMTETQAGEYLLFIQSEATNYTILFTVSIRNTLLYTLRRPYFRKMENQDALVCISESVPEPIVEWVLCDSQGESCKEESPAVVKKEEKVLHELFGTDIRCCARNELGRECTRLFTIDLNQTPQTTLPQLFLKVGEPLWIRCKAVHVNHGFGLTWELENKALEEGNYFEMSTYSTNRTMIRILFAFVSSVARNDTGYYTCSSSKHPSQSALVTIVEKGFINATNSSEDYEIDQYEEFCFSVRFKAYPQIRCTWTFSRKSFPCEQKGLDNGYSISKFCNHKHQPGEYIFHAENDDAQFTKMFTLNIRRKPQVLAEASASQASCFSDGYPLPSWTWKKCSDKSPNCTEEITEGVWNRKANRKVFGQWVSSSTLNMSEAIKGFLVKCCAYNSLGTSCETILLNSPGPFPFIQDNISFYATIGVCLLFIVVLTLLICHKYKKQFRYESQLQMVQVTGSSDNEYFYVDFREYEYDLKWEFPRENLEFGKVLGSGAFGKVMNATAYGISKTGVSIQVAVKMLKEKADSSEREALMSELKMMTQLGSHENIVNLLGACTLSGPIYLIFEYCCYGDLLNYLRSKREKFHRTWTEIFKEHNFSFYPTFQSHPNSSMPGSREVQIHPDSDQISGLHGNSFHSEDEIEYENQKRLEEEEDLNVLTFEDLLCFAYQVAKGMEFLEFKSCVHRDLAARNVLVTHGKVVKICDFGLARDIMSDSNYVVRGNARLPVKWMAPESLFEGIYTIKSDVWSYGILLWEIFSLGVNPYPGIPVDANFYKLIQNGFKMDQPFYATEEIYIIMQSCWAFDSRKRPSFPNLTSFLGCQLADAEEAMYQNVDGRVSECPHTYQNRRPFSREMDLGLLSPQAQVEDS
How it was run: (§3)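 KINOMEscan competition-binding profiling across the panel of 468 kinases and mutants, with inhibitor tested at 1 μM. Binding is expressed as percent of control, with DMSO as the reference control.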

[7] = target: Mitogen-activated protein kinase kinase kinase kinase 1 (Homo sapiens) (UniProt Q92918); assay: Binding affinity to wild-type human full length HPK1 (M1 to R799 residues) expressed in bacterial expression system assessed as remaining unbound target protein level at 1000 nM by Kinomescan method relative to control
How it was run: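 KINOMEscan competition binding profile across a panel of 468 kinases and mutants, with the inhibitor tested at a single concentration of 1 μM. Binding is reported as percent of control, meaning signal relative to a DMSO control.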

[8] = target: Inhibitor of nuclear factor kappa-B kinase subunit beta (Homo sapiens) (UniProt O14920); assay: Binding affinity to wild-type human full length IKK-beta (M1 to S756 residues) expressed in mammalian expression system assessed as remaining unbound target protein level at 1000 nM by Kinomescan method relative to control; how it was run: as §2
[9] = target: Interleukin-1 receptor-associated kinase 1 (Homo sapiens) (UniProt P51617); assay: Binding affinity to wild-type human partial length IRAK1 (R194 to S712 residues) expressed in mammalian expression system assessed as remaining unbound target protein level at 1000 nM by Kinomescan method relative to control
How it was run: (§4)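 KINOMEscan binding panel of 468 kinases/mutants. Inhibitor was tested at a single concentration of 1 μM. Binding is reported as percent of control, defined relative to a DMSO control.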

[10] = target: Serine/threonine-protein kinase STK11 (Homo sapiens) (UniProt Q15831); assay: Binding affinity to wild-type human full length LKB1 (M1 to Q433 residues) expressed in bacterial expression system assessed as remaining unbound target protein level at 1000 nM by Kinomescan method relative to control; how it was run: as §2
Sequence of Serine/threonine-protein kinase STK11 (Homo sapiens) (Q15831 whole entry, the tested form may be a part): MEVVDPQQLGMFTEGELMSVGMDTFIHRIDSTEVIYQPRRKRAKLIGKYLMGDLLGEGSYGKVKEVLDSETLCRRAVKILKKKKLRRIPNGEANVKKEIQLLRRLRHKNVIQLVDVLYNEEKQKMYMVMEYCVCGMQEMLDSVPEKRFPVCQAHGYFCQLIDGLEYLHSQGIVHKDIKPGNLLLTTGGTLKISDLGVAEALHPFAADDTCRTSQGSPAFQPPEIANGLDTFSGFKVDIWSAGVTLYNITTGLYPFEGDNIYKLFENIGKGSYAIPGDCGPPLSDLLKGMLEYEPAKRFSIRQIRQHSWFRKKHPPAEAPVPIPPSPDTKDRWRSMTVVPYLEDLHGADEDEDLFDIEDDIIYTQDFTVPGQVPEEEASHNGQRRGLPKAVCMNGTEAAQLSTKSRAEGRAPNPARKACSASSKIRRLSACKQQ

[11] = target: MAP kinase-activated protein kinase 5 (Homo sapiens) (UniProt Q8IW41); assay: Binding affinity to wild-type human partial length MAPKAPK5 (M1 to D322 residues) expressed in mammalian expression system assessed as remaining unbound target protein level at 1000 nM by Kinomescan method relative to control; how it was run: as §4
[12] = target: Serine/threonine-protein kinase MRCK alpha (Homo sapiens) (UniProt Q5VT25); assay: Binding affinity to wild-type human partial length MRCKA (L57 to V418 residues) expressed in bacterial expression system assessed as remaining unbound target protein level at 1000 nM by Kinomescan method relative to control
[13] = target: 3-phosphoinositide-dependent protein kinase 1 (Homo sapiens) (UniProt O15530); assay: Binding affinity to wild-type human full length PDPK1 (M1 to Q556 residues) expressed in bacterial expression system assessed as remaining unbound target protein level at 1000 nM by Kinomescan method relative to control; how it was run: as §1
[14] = target: Phosphatidylinositol 5-phosphate 4-kinase type-2 beta (Homo sapiens) (UniProt P78356); assay: Binding affinity to wild-type human full length PIP5K2B (M1 to T416 residues) expressed in bacterial expression system assessed as remaining unbound target protein level at 1000 nM by Kinomescan method relative to control; how it was run: as §1
Sequence of Phosphatidylinositol 5-phosphate 4-kinase type-2 beta (Homo sapiens) (P78356 whole entry, the tested form may be a part): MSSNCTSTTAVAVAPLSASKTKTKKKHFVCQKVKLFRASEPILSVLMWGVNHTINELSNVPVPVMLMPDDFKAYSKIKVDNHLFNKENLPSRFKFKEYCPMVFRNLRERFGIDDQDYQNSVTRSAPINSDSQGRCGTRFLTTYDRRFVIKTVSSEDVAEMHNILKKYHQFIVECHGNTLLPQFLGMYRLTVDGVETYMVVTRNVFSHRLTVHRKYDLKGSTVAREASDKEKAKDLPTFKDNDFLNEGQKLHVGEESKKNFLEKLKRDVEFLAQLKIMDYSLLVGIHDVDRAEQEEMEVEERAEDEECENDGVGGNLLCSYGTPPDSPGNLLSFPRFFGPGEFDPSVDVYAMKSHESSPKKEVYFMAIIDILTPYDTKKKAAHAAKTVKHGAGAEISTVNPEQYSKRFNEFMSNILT

[15] = target: Protein kinase C theta type (Homo sapiens) (UniProt Q04759); assay: Binding affinity to wild-type human partial length PRKCQ (L350 to S706 residues) expressed in bacterial expression system assessed as remaining unbound target protein level at 1000 nM by Kinomescan method relative to control
Sequence of Protein kinase C theta type (Homo sapiens) (Q04759 whole entry, looked up, the tested form may be a part): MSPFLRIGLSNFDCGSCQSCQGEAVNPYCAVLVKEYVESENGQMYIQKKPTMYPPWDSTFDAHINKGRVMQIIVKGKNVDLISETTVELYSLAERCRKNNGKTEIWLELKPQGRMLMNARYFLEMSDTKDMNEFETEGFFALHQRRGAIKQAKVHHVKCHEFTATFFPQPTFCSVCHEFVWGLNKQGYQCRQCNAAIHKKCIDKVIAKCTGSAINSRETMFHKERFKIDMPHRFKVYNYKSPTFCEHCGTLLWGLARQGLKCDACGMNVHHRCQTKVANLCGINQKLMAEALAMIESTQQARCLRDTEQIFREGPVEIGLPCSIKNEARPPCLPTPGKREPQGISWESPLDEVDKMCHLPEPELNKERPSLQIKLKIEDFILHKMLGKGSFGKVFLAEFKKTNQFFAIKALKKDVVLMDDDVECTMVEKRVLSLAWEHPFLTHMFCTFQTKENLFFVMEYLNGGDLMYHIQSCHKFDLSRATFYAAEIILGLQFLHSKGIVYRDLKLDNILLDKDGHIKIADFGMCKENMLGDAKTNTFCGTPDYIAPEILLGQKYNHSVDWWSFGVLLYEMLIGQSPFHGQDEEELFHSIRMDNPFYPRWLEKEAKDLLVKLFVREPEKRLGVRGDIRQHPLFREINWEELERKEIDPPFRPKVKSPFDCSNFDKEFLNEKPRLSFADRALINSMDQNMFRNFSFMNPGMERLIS

[16] = system: Proto-oncogene tyrosine-protein kinase receptor Ret (Homo sapiens), P07949 [V804L]; assay: Binding affinity to human partial length RET V804L mutant (E713 to D1014 residues) expressed in bacterial expression system assessed as remaining unbound target protein level at 1000 nM by Kinomescan method relative to control; how it was run: as §3
[17] = system: Proto-oncogene tyrosine-protein kinase receptor Ret (Homo sapiens), P07949 [V804M]; assay: Binding affinity to human partial length RET V804M mutant (E713 to D1014 residues) expressed in bacterial expression system assessed as remaining unbound target protein level at 1000 nM by Kinomescan method relative to control; how it was run: as §3
[18] = target: Transient receptor potential cation channel subfamily M member 6 (Homo sapiens) (UniProt Q9BX84); assay: Binding affinity to wild-type human partial length TRPM6 (Q1723 to I1998 residues) expressed in mammalian expression system assessed as remaining unbound target protein level at 1000 nM by Kinomescan method relative to control
[19] = target: Phosphatidylinositol 3-kinase catalytic subunit type 3 (Homo sapiens) (UniProt Q8NEB9); assay: Binding affinity to wild-type human partial length VPS34 (S282 to H879 residues) expressed in mammalian expression system assessed as remaining unbound target protein level at 1000 nM by Kinomescan method relative to control
[20] = target: Wee1-like protein kinase (Homo sapiens) (UniProt P30291); assay: Binding affinity to wild-type human partial length WEE1 (M291 to K575 residues) expressed in bacterial expression system assessed as remaining unbound target protein level at 1000 nM by Kinomescan method relative to control

COCCN[C@H]1CC[C@H](Nc2cc(-c3csc(NCC4(C#N)CCOCC4)n3)c(Cl)cn2)CC1
Activity [1]: 96% | Activity [2]: 100% | Activity [3]: 90% | Activity [4]: 100% | Activity [5]: 97% | Activity [6]: 65% | Activity [7]: 95% | Activity [8]: 90% | Activity [9]: 57% | Activity [10]: 100% | Activity [11]: 93% | Activity [12]: 83% | Activity [13]: 92% | Activity [14]: 100% | Activity [15]: 100% | Activity [16]: 92% | Activity [17]: 98% | Activity [18]: 89% | Activity [19]: 95% | Activity [20]: 94%
